Source: ChEMBL document CHEMBL1154531, “Synthesis and structure-activity studies of novel homomorpholine oxazolidinone antibacterial agents” (Bioorg Med Chem Lett, 2009)
Converted amounts (≈) assume the structure as drawn.

What was measured:
Format in all cases: functional
Staphylococcus aureus = experiment: Antibacterial activity against Staphylococcus aureus UC-76 SA-1 by micro broth method
Outline: (§1)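 Minimum inhibitory concentration determined by broth microdilution and reported in μg/mL.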

Streptococcus pneumoniae = experiment: Antibacterial activity against Streptococcus pneumoniae SV1 SP-3 by micro broth method; outline: as §1
Enterococcus faecalis = experiment: Antibacterial activity against Enterococcus faecalis MGH-2 EF1-1 by micro broth method; outline: as §1
Streptococcus pyogenes = experiment: Antibacterial activity against Streptococcus pyogenes C-203 by micro broth method; outline: as §1
Escherichia coli = experiment: Antibacterial activity against Escherichia coli by transcription-translation assay
Outline: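 Cell-free E. coli coupled in vitro transcription/translation system with a luciferase reporter as read-out.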

Row | MIC (Staphylococcus aureus) | MIC (Streptococcus pneumoniae) | MIC (Enterococcus faecalis) | MIC (Streptococcus pyogenes) | IC50 (Escherichia coli) | Structure (SMILES)
1 | 16 µg/mL (≈ 47.4 µM) | 8 µg/mL (≈ 23.7 µM) | 16 µg/mL (≈ 47.4 µM) | 8 µg/mL (≈ 23.7 µM) |  | CNC(=O)[C@H]1CN(c2ccc(N3CCCOCC3)c(F)c2)C(=O)O1
2 | 4 µg/mL (≈ 11.3 µM) | 4 µg/mL (≈ 11.3 µM) | 8 µg/mL (≈ 22.5 µM) | 4 µg/mL (≈ 11.3 µM) | 6.37 µM | CNC(=O)[C@H]1CN(c2cc(F)c(N3CCCOCC3)c(F)c2)C(=O)O1
3 | 2 µg/mL (≈ 5.41 µM) | 1 µg/mL (≈ 2.71 µM) | 1 µg/mL (≈ 2.71 µM) | 1 µg/mL (≈ 2.71 µM) | 1.67 µM | CC(=O)NC[C@H]1CN(c2cc(F)c(N3CCCOCC3)c(F)c2)C(=O)O1
4 | 2 µg/mL (≈ 5.19 µM) | 1 µg/mL (≈ 2.59 µM) | 2 µg/mL (≈ 5.19 µM) | 1 µg/mL (≈ 2.59 µM) | 1.9 µM | COC(=O)NC[C@H]1CN(c2cc(F)c(N3CCCOCC3)c(F)c2)C(=O)O1
5 | 16 µg/mL (≈ 46.6 µM) | 16 µg/mL (≈ 46.6 µM) | 32 µg/mL (≈ 93.2 µM) | 8 µg/mL (≈ 23.3 µM) |  | O=C1O[C@@H](Cn2ccnn2)CN1c1ccc(N2CCCOCC2)cc1
6 | > 32 µg/mL | 4 µg/mL (≈ 8.41 µM) | > 32 µg/mL | 2 µg/mL (≈ 4.21 µM) |  | C[Si](C)(C)C#Cc1cn(C[C@H]2CN(c3cc(F)c(N4CCCOCC4)c(F)c3)C(=O)O2)nn1
7 | 4 µg/mL (≈ 11.4 µM) | 2 µg/mL (≈ 5.69 µM) | 2 µg/mL (≈ 5.69 µM) | 2 µg/mL (≈ 5.69 µM) | 2.3 µM | CC(=O)NC[C@H]1CN(c2ccc(N3CCCOCC3)c(F)c2)C(=O)O1
8 | > 64 µg/mL | > 64 µg/mL | > 64 µg/mL | > 64 µg/mL |  | O=C1O[C@@H](CO)CN1c1ccc(N2CCCOCC2)cc1
9 | 4 µg/mL (≈ 9.92 µM) | 2 µg/mL (≈ 4.96 µM) | 2 µg/mL (≈ 4.96 µM) | 2 µg/mL (≈ 4.96 µM) |  | C#Cc1cn(C[C@H]2CN(c3cc(F)c(N4CCCOCC4)c(F)c3)C(=O)O2)nn1
10 | 8 µg/mL (≈ 24.7 µM) | 16 µg/mL (≈ 49.5 µM) | 16 µg/mL (≈ 49.5 µM) | 8 µg/mL (≈ 24.7 µM) |  | NC(=O)[C@H]1CN(c2ccc(N3CCCOCC3)c(F)c2)C(=O)O1
11 | 4 µg/mL (≈ 12.2 µM) | 4 µg/mL (≈ 12.2 µM) | 8 µg/mL (≈ 24.4 µM) | 2 µg/mL (≈ 6.09 µM) |  | O=C1O[C@@H](CO)CN1c1cc(F)c(N2CCCOCC2)c(F)c1
12 | 16 µg/mL (≈ 44.5 µM) | 16 µg/mL (≈ 44.5 µM) | 32 µg/mL (≈ 89.1 µM) | 16 µg/mL (≈ 44.5 µM) | 23.4 µM | NC(=O)[C@H]1CN(c2cc(F)c(N3CCCOCC3)c(F)c2F)C(=O)O1
13 | 32 µg/mL (≈ 100 µM) | 32 µg/mL (≈ 100 µM) | 64 µg/mL (≈ 200 µM) | 32 µg/mL (≈ 100 µM) |  | CNC(=O)[C@H]1CN(c2ccc(N3CCCOCC3)cc2)C(=O)O1
14 | 32 µg/mL (≈ 105 µM) | 32 µg/mL (≈ 105 µM) | 64 µg/mL (≈ 210 µM) | 64 µg/mL (≈ 210 µM) |  | NC(=O)[C@H]1CN(c2ccc(N3CCCOCC3)cc2)C(=O)O1
15 | 16 µg/mL (≈ 45.8 µM) | 16 µg/mL (≈ 45.8 µM) | 16 µg/mL (≈ 45.8 µM) | 8 µg/mL (≈ 22.9 µM) |  | COC(=O)NC[C@H]1CN(c2ccc(N3CCCOCC3)cc2)C(=O)O1
16 | 2 µg/mL (≈ 5.16 µM) | 1 µg/mL (≈ 2.58 µM) | 2 µg/mL (≈ 5.16 µM) | 2 µg/mL (≈ 5.16 µM) | 3.93 µM | CC(=O)NC[C@H]1CN(c2cc(F)c(N3CCCOCC3)c(F)c2F)C(=O)O1
17 | 32 µg/mL (≈ 78.2 µM) | 32 µg/mL (≈ 78.2 µM) | 64 µg/mL (≈ 156 µM) | 32 µg/mL (≈ 78.2 µM) |  | CC(C)(C)OC(=O)NC[C@H]1CN(c2ccc(N3CCCOCC3)c(F)c2)C(=O)O1
18 | 8 µg/mL (≈ 18.7 µM) | 16 µg/mL (≈ 37.4 µM) | 32 µg/mL (≈ 74.9 µM) | 8 µg/mL (≈ 18.7 µM) |  | CC(C)(C)OC(=O)NC[C@H]1CN(c2cc(F)c(N3CCCOCC3)c(F)c2)C(=O)O1
19 | > 64 µg/mL | > 64 µg/mL | > 64 µg/mL | > 64 µg/mL |  | Cl.NC[C@H]1CN(c2ccc(N3CCCOCC3)c(F)c2)C(=O)O1
20 | 16 µg/mL (≈ 42.9 µM) | 16 µg/mL (≈ 42.9 µM) | 32 µg/mL (≈ 85.7 µM) | 16 µg/mL (≈ 42.9 µM) | 18.9 µM | CNC(=O)[C@H]1CN(c2cc(F)c(N3CCCOCC3)c(F)c2F)C(=O)O1
21 | 8 µg/mL (≈ 24 µM) | 8 µg/mL (≈ 24 µM) | 16 µg/mL (≈ 48 µM) | 8 µg/mL (≈ 24 µM) |  | CC(=O)NC[C@H]1CN(c2ccc(N3CCCOCC3)cc2)C(=O)O1
22 | 16 µg/mL (≈ 40.9 µM) | 16 µg/mL (≈ 40.9 µM) | 32 µg/mL (≈ 81.7 µM) | 32 µg/mL (≈ 81.7 µM) |  | CC(C)(C)OC(=O)NC[C@H]1CN(c2ccc(N3CCCOCC3)cc2)C(=O)O1
23 | 2 µg/mL (≈ 5.22 µM) | 2 µg/mL (≈ 5.22 µM) | 2 µg/mL (≈ 5.22 µM) | 1 µg/mL (≈ 2.61 µM) | 2.1 µM | CCC(=O)NC[C@H]1CN(c2cc(F)c(N3CCCOCC3)c(F)c2)C(=O)O1
24 | 2 µg/mL (≈ 5.27 µM) | 2 µg/mL (≈ 5.27 µM) | 2 µg/mL (≈ 5.27 µM) | 1 µg/mL (≈ 2.64 µM) |  | O=C1O[C@@H](Cn2ccnn2)CN1c1cc(F)c(N2CCCOCC2)c(F)c1
25 | 4 µg/mL (≈ 11.7 µM) | 4 µg/mL (≈ 11.7 µM) | 8 µg/mL (≈ 23.4 µM) | 4 µg/mL (≈ 11.7 µM) | 5.87 µM | NC(=O)[C@H]1CN(c2cc(F)c(N3CCCOCC3)c(F)c2)C(=O)O1

Row | Structure (SMILES) | MIC (Staphylococcus aureus) | MIC (Streptococcus pneumoniae) | MIC (Enterococcus faecalis) | MIC (Streptococcus pyogenes) | IC50 (Escherichia coli)
26 | CC(=O)NC[C@H]1CN(c2ccc(N3CCOCC3)c(F)c2)C(=O)O1 [LINEZOLID] |  |  |  | 2 µg/mL (≈ 5.93 µM) | 
